ChEMBL document CHEMBL4184128, “Design, synthesis and biological evaluation of (E)-3,4-dihydroxystyryl 4-acylaminophenethyl sulfone, sulfoxide derivatives as dual inhibitors of HIV-1 CCR5 and integrase” (Bioorg Med Chem, 2017)

What was measured:
[1] = biological target: C-C chemokine receptor type 5 (Homo sapiens) (UniProt P51681); test: Inhibition of CCR5 in human TZM-bl cells infected with HIV1 Bal R5 assessed as antiviral activity by measuring reduction in viral infection at 50 uM pre-incubated with cells followed by viral infection measured after 3 days by luciferase reporter gene assay; format: functional, cell-based
Summary of the method: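 TZM-bl cells were plated, and medium was replaced after 12 h with compound at 50μM in duplicate wells. HIV-1 Bal (R5) at 200TCID50 was added with DEAE at 10μg/mL final. Plates were incubated 3 days at 37°C, 5% CO2. Luciferase substrate in lysis buffer reacted 2 min at room temperature, protected from light. Inhibition % was taken as the decrease in signal relative to virus control, as the mean of two wells.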

[2] = Cytotoxicity against human TZM-bl cells assessed as reduction in cell viability after 2 days by CCK-8 assay; format: cell-based
Summary of the method: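 TZM-bl cells seeded at 1×10^5 cells/mL and exposed to compound at 1000, 200, 40, 8 and 1.6µM, dissolved in DMSO cell freezing medium. Cells kept at 37°C, 5% CO2, in triplicate wells, with a medium-only control. After 2 days, CCK-8 was added for 3–4 h and A450 was read. Survival % = A450 treated/control ×100. CC50 is the concentration giving 50% cytotoxicity.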

[3] = biological target: Human immunodeficiency virus type 1 integrase (Human immunodeficiency virus 1, UniProt Q7ZJM1); test: Binding affinity to HIV1 integrase by surface plasma resonance method
Summary of the method: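 IN protein amine-coupled to a CM5 sensor chip (~10000RU) on a Biacore T200. Runs at 25°C in PBST running buffer, flow 30μL/min. Compounds were injected at graded concentrations (200μM, 100μM, 50μM, 25μM, 12.5μM, etc.). Sensorgrams were solvent-corrected and reference flow cell subtracted. KD came from a 1:1 kinetic binding fit.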

Sequence of C-C chemokine receptor type 5 (Homo sapiens) (P51681 whole entry, looked up): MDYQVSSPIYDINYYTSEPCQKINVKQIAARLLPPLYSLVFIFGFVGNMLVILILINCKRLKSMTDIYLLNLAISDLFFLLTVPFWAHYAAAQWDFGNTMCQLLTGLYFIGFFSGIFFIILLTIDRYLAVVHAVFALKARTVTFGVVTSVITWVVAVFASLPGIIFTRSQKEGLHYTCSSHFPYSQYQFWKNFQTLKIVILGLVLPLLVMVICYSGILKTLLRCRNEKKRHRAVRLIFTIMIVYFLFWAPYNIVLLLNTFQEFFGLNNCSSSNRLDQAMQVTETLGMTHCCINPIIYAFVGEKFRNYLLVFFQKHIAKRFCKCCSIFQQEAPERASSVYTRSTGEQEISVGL
Sequence of Human immunodeficiency virus type 1 integrase (Q7ZJM1 whole entry): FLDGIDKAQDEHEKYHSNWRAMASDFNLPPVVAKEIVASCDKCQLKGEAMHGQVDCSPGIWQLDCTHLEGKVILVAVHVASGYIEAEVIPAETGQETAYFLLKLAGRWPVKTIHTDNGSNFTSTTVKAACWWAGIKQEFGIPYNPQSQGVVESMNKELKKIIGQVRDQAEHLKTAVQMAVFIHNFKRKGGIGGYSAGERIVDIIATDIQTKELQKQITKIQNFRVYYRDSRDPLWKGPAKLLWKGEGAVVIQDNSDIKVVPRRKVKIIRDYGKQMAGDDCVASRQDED

inhibition [1]	Kd [3]	Structure (SMILES)	CC50 at 48 h [2]
< 20%	–	COc1ccc(C(=O)Nc2ccc(CCS(=O)(=O)/C=C/c3ccc(OC(C)=O)c(OC(C)=O)c3)cc2)cc1	858 µM
23%	–	CC(=O)Oc1ccc(/C=C/S(=O)(=O)CCc2ccc(NC(=O)Cc3cccs3)cc2)cc1OC(C)=O	161 µM
26.2%	–	CC(=O)Oc1ccc(/C=C/S(=O)(=O)CCc2ccc(NC(=O)c3ccc(F)cc3)cc2)cc1OC(C)=O	162 µM
21.6%	–	O=C(Nc1ccc(CCS(=O)(=O)/C=C/c2ccc(O)c(O)c2)cc1)C12CC3CC(CC(C3)C1)C2	786 µM
–	–	Cc1nnc(C(C)C)n1[C@@H]1C[C@H]2CC[C@@H](C1)N2CC[C@H](NC(=O)C1CCC(F)(F)CC1)c1ccccc1 [MARAVIROC]	> 1000 µM
< 20%	–	Cc1ccc(C(=O)Nc2ccc(CCS(=O)(=O)/C=C/c3ccc(O)c(O)c3)cc2)cc1	168 µM
52.2%	–	CC(=O)Oc1ccc(/C=C/S(=O)(=O)CCc2ccc(NC(=O)c3ccc([N+](=O)[O-])cc3)cc2)cc1OC(C)=O	160 µM
68.4%	142 µM	O=C(Nc1ccc(CC[S+]([O-])/C=C/c2ccc(O)c(O)c2)cc1)c1ccccc1 (centres undefined)	157 µM
64.7%	–	O=C(Nc1ccc(CC[S+]([O-])/C=C/c2ccc(O)c(O)c2)cc1)C12CC3CC(CC(C3)C1)C2 (centres undefined)	–
< 20%	207 µM	CC(=O)Oc1ccc(/C=C/S(=O)(=O)CCc2ccc(NC(=O)c3ccccc3)cc2)cc1OC(C)=O	108 µM
< 20%	–	CC(=O)Oc1ccc(/C=C/S(=O)(=O)CCc2ccc(NC(=O)c3ccc(C)cc3)cc2)cc1OC(C)=O	177 µM
52.7%	–	O=C(Nc1ccc(CC[S+]([O-])/C=C/c2ccc(O)c(O)c2)cc1)C1CCCCC1 (centres undefined)	–
< 20%	–	CC(=O)Oc1ccc(/C=C/S(=O)(=O)CCc2ccc(NC(=O)c3cc(F)cc(F)c3)cc2)cc1OC(C)=O	225 µM
< 20%	–	COc1ccc(C(=O)Nc2ccc(CCS(=O)(=O)/C=C/c3ccc(O)c(O)c3)cc2)cc1	> 1000 µM
64.6%	–	O=C(Nc1ccc(CC[S+]([O-])/C=C/c2ccc(O)c(O)c2)cc1)c1ccc(F)cc1 (centres undefined)	127 µM
45.9%	115 µM	O=C(Nc1ccc(CCS(=O)(=O)/C=C/c2ccc(O)c(O)c2)cc1)C1CCCCC1	638 µM
< 20%	–	O=C(Nc1ccc(CCS(=O)(=O)/C=C/c2ccc(O)c(O)c2)cc1)c1ccc(F)cc1	> 1000 µM
23.7%	–	CC(=O)Oc1ccc(/C=C/S(=O)(=O)CCc2ccc(NC(=O)C34CC5CC(CC(C5)C3)C4)cc2)cc1OC(C)=O	182 µM
41.8%	–	O=C(Nc1ccc(CC[S+]([O-])/C=C/c2ccc(O)c(O)c2)cc1)c1cc(F)cc(F)c1 (centres undefined)	–
34.1%	–	COc1ccc(C(=O)Nc2ccc(CC[S+]([O-])/C=C/c3ccc(O)c(O)c3)cc2)cc1 (centres undefined)	–
< 20%	160 µM	O=C(Nc1ccc(CCS(=O)(=O)/C=C/c2ccc(O)c(O)c2)cc1)c1ccccc1	238 µM
23.4%	–	O=C(Nc1ccc(CCS(=O)(=O)/C=C/c2ccc(O)c(O)c2)cc1)c1ccc([N+](=O)[O-])cc1	483 µM
33%	–	O=C(Nc1ccc(CCS(=O)(=O)/C=C/c2ccc(O)c(O)c2)cc1)c1cc(F)cc(F)c1	414 µM
< 20%	–	O=C(Cc1cccs1)Nc1ccc(CCS(=O)(=O)/C=C/c2ccc(O)c(O)c2)cc1	569 µM
< 20%	–	CC(=O)Oc1ccc(/C=C/S(=O)(=O)CCc2ccc(NC(=O)C3CCCCC3)cc2)cc1OC(C)=O	169 µM
